This is a sample that favours compounds with a hit; in the whole collection about 1.4% have one here.
GSIS activator: primary screen for activators of insulin secretion dependent on glucose, INS-1E cells, GLuc reporter luminescence; INS-1E GLuc reporter insulin secretion, 2-3 h; activation, % at 16.6 µM; 370,000 compounds, 0.61% hits; AID 743287;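 active means lowest replicate activation of at least 40%, so every replicate reaches that level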;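 further: 0% = median of neutral control wells and 100% = median of IBMX positive control wells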
FN deposition inh: fibronectin deposition inhibition. AH1F fibroblasts, Alexa488-fibronectin deposition fluorescence, overnight. inhibition, % at 12.6 µM. 350,000 compounds, 0.086% hits;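 active means mean inhibition across replicates of 30% or more, regardless of how many single replicates reach that level; inconclusive means mean under 30% yet at least half of replicates reach 30%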;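 further: positive control wells lacked labelled fibronectin entirely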
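Material – AH1F fibroblast monolayer, labelled fibronectin deposition · Reagent – labelled fibronectin 24 nM · Timing – 1 h adhesion, overnight exposure · Measured by – fluorescence at 485 nm excitation, 525 nm emission · Read-out – inhibition of fibronectin deposition signal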
Env fusion inh: HIV envelope-mediated fusion inhibition; HeLa-JRFL Env/CEM21 cell fusion, luciferase; inhibition, % at 12.3 µM; 360,000 compounds, 1.1% hits; AID 651610;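 active means mean replicate inhibition score of at least 50 and every replicate individually at or above 50; inconclusive means only one of the two criteria met; inactive means mean below 50 and not all replicates reaching 50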;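 further: 0% = plate neutral controls and 100% = maraviroc near 300 nM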
PDI inh: blocks human protein disulfide isomerase activity. P07237. PDI insulin aggregation turbidity, A650, 90 min. inhibition, % at 10 µM. 350,000 compounds, 0.052% hits;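 active means mean inhibition across replicates of 30% or more, whatever share of single replicates reach that level; inconclusive means mean inhibition below 30% while every single replicate reaches 30%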
Target sequence (P07237 whole entry, looked up): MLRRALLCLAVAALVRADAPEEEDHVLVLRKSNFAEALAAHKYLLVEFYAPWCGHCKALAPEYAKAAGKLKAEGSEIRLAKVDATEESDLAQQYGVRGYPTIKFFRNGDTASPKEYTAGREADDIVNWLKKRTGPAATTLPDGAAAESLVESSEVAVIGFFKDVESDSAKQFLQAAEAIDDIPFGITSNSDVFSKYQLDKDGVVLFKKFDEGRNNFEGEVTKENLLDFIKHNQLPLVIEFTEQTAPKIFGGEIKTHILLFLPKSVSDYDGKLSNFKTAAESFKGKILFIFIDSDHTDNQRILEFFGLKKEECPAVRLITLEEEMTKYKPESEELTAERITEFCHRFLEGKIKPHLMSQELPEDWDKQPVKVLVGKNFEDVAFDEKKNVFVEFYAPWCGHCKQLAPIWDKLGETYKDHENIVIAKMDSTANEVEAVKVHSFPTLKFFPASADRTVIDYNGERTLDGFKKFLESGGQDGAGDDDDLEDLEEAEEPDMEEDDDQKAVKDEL
ERp5 block: inhibitors of human ERp5; inhibition, % at 9.99 µM; ERp5 insulin aggregation, absorbance 650 nm, 90 min; 350,000 compounds, 0.05% hits; Q15084; AID 651711;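 active means mean replicate inhibition above about 25%, with every replicate also reaching it, limit read from the data, passing the limit was not always enough; inconclusive means only one of those two criteria met; inactive means neither criterion met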
Active calls of the source: *; ? = inconclusive; nt = no result given; [ ] = another dose, or the depositor's remark.

SMILES	GSIS activator	FN deposition inh	Env fusion inh	PDI inh	ERp5 block
NC(=S)n1[nH]c(-c2ccc([N+](=O)[O-])cc2)c(N=Nc2cccc(Cl)c2)c1=O	-20	2	57*	6	12
CCOC(=O)c1c(C)n(CC(O)CN(CC)CC)c2cc(Br)c(OC)cc12 (stereo not given)	68*	-4	-4	-6	8
COc1cccc(CN(Cc2ccco2)C(c2ccc(F)cc2)c2nnnn2C(C)(C)C)c1 (stereo not given)	nt	nt	nt	4	nt
COc1ccc(C(=O)OCC(=O)NC(=O)NC2CCCC2)cc1OC	56*	3	10	-1	7
Cc1cc(NC(=O)CSc2nc3sc4c(c3c(=O)n2C)CCCC4)no1	152*	-1	-13	-3	nt
CCOc1ccc(-n2c(-c3ccc(OC)cc3)c[n+]3c2CCCCC3)cc1	-20	nt	67*	-4	4
O=C(C[C@@H]1CC[C@@H]2[C@H](COC[C@@H](O)CN2C(=O)Nc2cccc(Cl)c2)O1)NCCCN1CCOCC1	-23	2	-10[16.7 µM]	nt	1
COc1ccc(C(=O)O/N=C(\N)c2ccccn2)cc1	-7	0	70*	3	1
COc1cc(OC)cc(C(=O)NNC(=O)c2ccccn2)c1	17	7	37	-74	1
O=C(N/N=C/c1ccco1)C1CC1c1ccccc1 (stereo not given)	-16	-5	-11	-7	10
COCCn1c(=S)[nH]c2cc(C(=O)N3CCc4ccccc43)ccc2c1=O	nt	nt	80*	2	nt
C[C@@H]1CN([C@H](C)CO)C(=O)c2cc(NC(=O)CCC(F)(F)F)ccc2O[C@@H]1CN(C)Cc1ccc(Cl)c(Cl)c1	-46	nt	1[16.7 µM]	nt	-2
COc1cccc(-c2ccc([C@@H]3[C@@H](CO)N4CCCCN(S(=O)(=O)c5cn(C)cn5)C[C@@H]34)cc2)c1	4	nt	nt	nt	0
COc1ccc(-c2cnc3c(c2)C(=O)N([C@@H](C)CO)C[C@@H](C)[C@@H](CN(C)C(=O)Cc2cccnc2)O3)cc1	-32	nt	2[16.7 µM]	nt	-5
CCN(CCCNC(=O)CC(C(=O)N1CCc2ccccc21)n1ccnc1)c1cccc(C)c1 (stereo not given)	nt	9	57*	6	nt
CC(C)(C)NC(=O)C1C(c2ccc(C(F)(F)F)cc2)=Nc2ccccc2N1C(=O)c1cccc(C(F)(F)F)c1 (stereo not given)	-32	2	67*	nt	7
CCCn1c(NC(=O)c2ccccc2)nc2ccccc21	-4	nt	nt	-26	nt
O=C(O)c1ccc2nc(-c3ccccc3)sc2c1	16	nt	44	1	nt
CC1(C)Cc2c(sc(NC(=O)c3ccc(S(=O)(=O)N4CCCCCC4)cc3)c2C#N)C(C)(C)N1	4	2	63*	-2	-1
O=C(COc1ccccc1Cl)NCc1ccccc1	6	-4	-18	-2	2
CSc1nc(N2CCOCC2)c2sccc2n1	76*	-9	21	4	2
O=C(O)CCSc1nc2ccccc2s1	10	-14	78*	3	nt
CCCCCCN1C[C@H](n2cc(C3CC3)nn2)[C@@H](O)C[C@@H]1c1ccc(C)cc1	274*	6	11	7	4
C[C@@H]1O[C@@H](O[C@H]2[C@H](O)[C@@H](O)[C@H](Oc3c(-c4ccc(O)c(O)c4)oc4cc(O)cc(O)c4c3=O)O[C@@H]2CO)[C@H](O)[C@H](O)[C@H]1O	8	1	-11	67*	-7
CC(C)(C)c1ccc(C2CC2C(=O)N/N=C\c2ccc[nH]2)cc1 (stereo not given)	59*	-2	98*	-4	3
SMILES	GSIS activator	FN deposition inh	Env fusion inh	PDI inh	ERp5 block
COc1cc(C(=O)Nc2ccccc2C(=O)NCc2cccnc2)cc(OC)c1OC	16	-2	?	-3	-1
CC(C)n1c(SCC(=O)Nc2nc3c(s2)CCCC3)nc2c1c(=O)n(C)c(=O)n2C	nt	9	87*	-5	nt
CN(C)C(=O)c1ccc(-c2ccccc2[C@@H]2[C@@H](CO)N(C(=O)C3CCCCC3)[C@H]2C#N)cc1	-5	0	nt	nt	-3
CCC(=O)N1[C@@H]2c3cccc(=O)n3C[C@H]1[C@H](CO)[C@H]2C(=O)NCc1ccccc1	-3	nt	nt	nt	2
COc1ccc(NC(=S)NCCCN2CCN(C3CCCCC3)CC2)cc1	-6	2	63*	4	6
CC(NC(=O)CSc1nc2sc3c(c2c(=O)n1-c1ccccc1)CCCC3)c1ccccc1 (stereo not given)	nt	9	103*	19	nt
O=C(Nc1ccc(-c2ccccc2)cc1)[C@H]1[C@H](CO)[C@H]2Cn3c(cccc3=O)[C@@H]1N2Cc1ccccc1	1	nt	nt	nt	-1
COc1ccc(CNCC(O)(c2ccc(F)cc2)c2ccc(F)cc2)cc1OC	-42	-3	42	2	2
FC(F)(F)c1ccc(Cl)c(-n2c(Cc3cccs3)n[nH]c2=S)c1	41*	2	-6	2	-6
O=C(Nc1ccc(Br)c(C(F)(F)F)c1)c1ccccc1	-23	nt	-17	-2	0
Cc1ccccc1C(=O)Nc1nnc(-c2ccc(C(C)(C)C)cc2)s1	137*	4	-28	-13	nt
C[C@H](CO)N1C[C@H](C)[C@@H](CN(C)S(=O)(=O)c2ccccc2)Oc2ccc(NS(=O)(=O)c3cccs3)cc2CC1=O	-3	nt	-17[16.7 µM]	nt	3
C[C@@H]1CNC(=O)c2c(C(=O)N(C)Cc3ccccc3)ncn21	-35	-6	137*	nt	1
Nn1c(SCC(=O)N2CCCC2)nnc1C1CCCCC1	nt	-3	30	4	-3
Cc1cccc(-c2ccc([C@H]3[C@@H](CO)N4C(=O)CN(C(=O)c5cnccn5)C[C@H]34)cc2)c1	-3	nt	nt	nt	nt
C[C@@H]1CN([C@@H](C)CO)C(=O)c2cc(NS(=O)(=O)c3ccc(Cl)cc3)ccc2O[C@@H]1CN(C)Cc1ccc(Oc2ccccc2)cc1	-6	nt	nt	nt	20
O=S(=O)(c1cccs1)N1CN(C2CCCC2)c2nc3ccccc3nc21	27	4	8	nt	0
C[C@@H]1CN([C@@H](C)CO)C(=O)Cc2cc(NS(C)(=O)=O)ccc2O[C@H]1CN(C)CC1CC1	18	nt	2[16.7 µM]	nt	-1
O=C(O)CCCCCn1c(SCC(=O)c2ccc(O)c(O)c2)nc2ccsc2c1=O	21	5	nt	32*	nt
C[C@H]1CNC(=O)c2c(C(=O)N3CCN(c4ccccc4)CC3)ncn21	-28	14	79*	nt	-3
CN(C)C(=O)c1cccc(-c2ccc([C@@H]3[C@H](CO)N4C(=O)CN(C(=O)C5CC5)C[C@@H]34)cc2)c1	11	3	nt	nt	1
C[C@@H]1CN([C@H](C)CO)C(=O)Cc2cc(NS(=O)(=O)c3cccs3)ccc2O[C@@H]1CN(C)Cc1ccncc1	-13	nt	-3[16.7 µM]	nt	nt

Source: PubChem BioAssay
